# Measurements: article PMC7702297 (Journal of the American Chemical Society, 2020)
# Read-outs that look alike come from different tables or passages of the source.
# Legend:
# RAW 264.7 cells = assay: Cytotoxicity
# [1] = system: RAW 264.7 macrophage cells; assay: Intracellular ROS by DHE fluorescence in PMA-treated macrophages; type: cell-based; settings: PMA 1 μg/mL 3 h; DHE 10 μM 30 min
# [2] = system: RAW 264.7 macrophage cells; assay: Protection from PMA-induced cytotoxicity; type: cell-based
# [3] = H2S release measured with H2S-sensitive electrochemical probe; type: physicochemical
# [4] = Conventional and cryogenic TEM of self-assembled nanostructures; type: physicochemical
# Static light scattering = type: physicochemical; settings: average
# [5] = Nile Red assay, critical aggregation concentration; type: physicochemical; settings: Nile Red fluorescence; 10 mM phosphate buffer pH 7.4, room temperature
# Summary of the method: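 Test compound dissolved in 10 mM phosphate buffer pH 7.4 at room temperature, where it self-assembles. Nile Red fluorescence intensity was recorded across a series of test compound concentrations. CAC was calculated from the rise in intensity with concentration, taken as Nile Red solubilisation in the hydrophobic domain.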
# [6] = PMA 2 μg/mL 3 h, Cys 800 μM, AdKOKOEE and AdKSKSE 200 μM (+ Cys), GYY4137 and Na2S 400 μM, Figure 4B
# [7] = conventional and cryo-TEM, PB 10 mM pH 7.4, 1 mM
molecule,measurement,setting,value
"CCCCCCCCCCCCCC(=O)O[C@@H]1[C@@H](C)[C@@]2(O)[C@@H](C=C(CO)C[C@]3(O)C(=O)C(C)=C[C@@H]23)[C@@H]2C(C)(C)[C@]12OC(C)=O [PMA, phorbol 12-myristate 13-acetate]",concentration inducing significant cytotoxicity,RAW 264.7 cells; Figure 4A,≥ 1000 ng/mL
same,cell viability after PMA alone,RAW 264.7 cells; PMA 2 μg/mL,67%
same,"ROS level (DHE red fluorescent signal) after PMA alone, versus untreated cells",[1],much brighter
AdKSKSE,protective effect on viability of PMA-treated cells,[2]; [6],"some cell protective ability, but it was not as good as AdKSKSEE"
same,H2S release rate relative to AdKsKsEE,"[3]; Figure S13, both contain two SATO units and release similar amounts",somewhat faster
same,average length of short nanoworms,"[4]; conventional TEM, UA stained, PB 10 mM pH 7.4, 100 μM",33±2 nm
"C1COCCN1.COc1ccc(P(=S)(S)N2CCOCC2)cc1 (stereo not drawn) [GYY4137, reference compound]",protective effect on viability of PMA-treated cells,[2],Neither affected cell viability
AdKSKSEE,cell viability on co-treatment with PMA,"[2]; PMA 2 μg/mL, AdKSKSEE 200 μM + Cys 800 μM, 3 h, three experiments with five replicates",95%
same,aggregation number (molecules per crescent nanostructure),Static light scattering,600
same,critical aggregation concentration (CAC),[5],27 µM
same,H2S release peaking time,"[3]; PHDC 1 mM + Cys 4 mM in PB at rt, electrochemical probe, average of three runs",125 ± 15 min
same,H2S release without Cys,"[3]; PHDC 1 mM in PB at rt, no Cys, electrochemical probe",minimal H2S was detected
same,average external diameter of crescent nanostructures,[4]; [7],28±3 nm
same,average width of crescent nanostructures,[4]; [7],5±1 nm
same,"aggregation number, estimate from nanocrescent volume",[4]; nanocrescent volume from TEM dimensions divided by estimated molecular volume,560
AdKOKOEE,protective effect on viability of PMA-treated cells,[2]; [6],Neither treatment with Cys alone nor treatment with a combination of the non-H2S-releasing control peptide (AdKOKOEE) and Cys showed any protective effect
"[Na+].[Na+].[S-2] [Na2S, sodium sulfide, reference compound]",protective effect on viability of PMA-treated cells,[2],Neither affected cell viability
"N[C@@H](CS)C(=O)O [Cys, cysteine, reference compound]",protective effect on viability of PMA-treated cells,[2]; [6],Neither treatment with Cys alone nor treatment with a combination of the non-H2S-releasing control peptide (AdKOKOEE) and Cys showed any protective effect
